Experimental data gathered from unrelated publications.
Effect on: cell growth or viability

| Structure (SMILES) | cell line | assay | setting | endpoint | value |
| --- | --- | --- | --- | --- | --- |
| Cc1cc(C)cc(COc2cc3c(cc2OCc2cc(C)cc(C)c2)[C@H]2C[C@](O)(Cc4cn(CC5CC5)nn4)C[C@H](C)N2CC3)c1 | ASPC1 | MTT | – | IC50 | 612 nM |
| C=CC(=O)N1CCC[C@@H](n2nc(-c3ccc(Oc4ccccc4)cc3)c3c(N)ncnc32)C1 | KU812 | – | 48 h | GI50 | 3080 nM |
| CC(C)C[C@H](NC(=O)[C@H](Cc1ccccc1)NC(=O)c1cnccn1)B(O)O | KARPAS-299 | ATP luminescence | – | IC50 | 5.2 nM |
| CCc1ncn(CC(c2c[nH]c3ccc(C)cc23)c2c[nH]c3ccc(C)cc23)c1C(=O)OC | HaCaT | MTS | 20 µM, 24 h | inhibition | 23% |
| Cc1cc(C)cc(COc2cc3c(cc2OCc2cc(C)cc(C)c2)[C@H]2C[C@](O)(Cc4cn(CCOCCOCCOCC(=O)N[C@H](C(=O)N5C[C@H](O)C[C@H]5C(=O)NCc5ccc(-c6scnc6C)cc5)C(C)(C)C)nn4)C[C@H](C)N2CC3)c1 | ASPC1 | MTT | – | IC50 | 730 nM |
| CN1C[C@H](C(=O)N[C@]2(C)O[C@@]3(O)[C@@H]4CCCN4C(=O)[C@H](Cc4ccccc4)N3C2=O)C[C@@H]2c3cccc4[nH]cc(c34)C[C@H]21 | WI-38 | MTT | 72 h | EC50 | 80000 nM |
| COC(=O)c1c(C)ncn1CC(c1c[nH]c2ccc(C)cc12)c1c[nH]c2ccc(C)cc12 | HaCaT | MTS | 20 µM, 24 h | inhibition | 12.2% |
| Cc1cc(C)cc(COc2cc3c(cc2OCc2cc(C)cc(C)c2)[C@H]2C[C@](O)(Cc4cn(Cc5cnccn5)nn4)C[C@H](C)N2CC3)c1 | ASPC1 | MTT | – | IC50 | 753 nM |
| N=C(N)c1ccc(OCCCCCOc2ccc(C(=N)N)cc2)cc1 | HaCaT | MTS | 20 µM, 24 h | inhibition | 11.2% |
| Cc1ccc(Cn2cc(C[C@@]3(O)C[C@@H]4c5cc(OCc6cc(C)cc(C)c6)c(OCc6cc(C)cc(C)c6)cc5CCN4[C@@H](C)C3)nn2)cc1 | ASPC1 | MTT | – | IC50 | 560 nM |
| COC(=O)c1c(C)ncn1CC(c1c[nH]c2cc(Br)ccc12)c1c[nH]c2cc(Br)ccc12 | HaCaT | MTS | 20 µM, 24 h | inhibition | 28.8% |
| Cc1cc(C)cc(COc2cc3c(cc2OCc2cc(C)cc(C)c2)C2CC(O)(Cc4cn(CCOCCOCCOCCOc5ccc6c(c5)C(=O)N(C5CCC(=O)NC5=O)C6=O)nn4)CC(C)N2CC3)c1 (stereo not drawn) | ASPC1 | MTT | – | IC50 | 1120 nM |
| Cc1c(-c2cccc(C(F)(F)F)c2)sc2[nH]c(=O)n([C@H](C)c3cccc4ccccc34)c(=O)c12 | HCC827 | – | 10 µM | inhibition | > 80% |
| Cc1cc(C)cc(COc2cc3c(cc2OCc2cc(C)cc(C)c2)[C@H]2C[C@](O)(Cc4cn(Cc5cccnc5)nn4)C[C@H](C)N2CC3)c1 | ASPC1 | MTT | – | IC50 | 674 nM |
| C[C@@H](Oc1cc(-c2cnn(C3CCNCC3)c2)cnc1N)c1c(Cl)ccc(F)c1Cl | KARPAS-299 | MTT | 1 µg/mL, 72 h | inhibition | 85.2% |
| COc1cc(-c2ccc(-c3ccc(C(=N)N)nc3)s2)cc(OC)c1OC | CAKI-1 | – | – | GI50 | 1590 nM |
| CCOC(=O)c1c(C)ncn1CC(c1cn(C)c2ccc([N+](=O)[O-])cc12)c1cn(C)c2ccc([N+](=O)[O-])cc12 | HaCaT | MTS | 20 µM, 24 h | inhibition | 3.7% |
| COC(C)(C)CCC[C@](C)(O)[C@H]1CC[C@]2(C)[C@@H]1[C@H](O)C[C@@H]1[C@@]3(C)CC[C@H](O)C(C)(C)[C@@H]3CC[C@]12C | NCI-H358 | MTT | 72 h | IC80 | 81700 nM |
| Cc1cc(C)cc(COc2cc3c(cc2OCc2cc(C)cc(C)c2)[C@H]2C[C@](O)(Cc4cn(-c5ccccc5)nn4)C[C@H](C)N2CC3)c1 | ASPC1 | MTT | – | IC50 | 593 nM |
| CC(C)=CCC[C@](C)(O)[C@H]1CC[C@]2(C)[C@@H]1[C@H](O)C[C@@H]1[C@@]3(C)CC[C@H](O[C@@H]4O[C@H](CO)[C@@H](O)[C@H](O)[C@H]4O[C@@H]4O[C@H](CO)[C@@H](O)[C@H](O)[C@H]4O)C(C)(C)[C@@H]3CC[C@]12C | NCI-H358 | MTT | 72 h | IC80 | > 100000 nM |
| C=CC(=O)Nc1ccc(Cn2cc(C[C@@]3(O)C[C@@H]4c5cc(OCc6cc(C)cc(C)c6)c(OCc6cc(C)cc(C)c6)cc5CCN4[C@@H](C)C3)nn2)cc1 | ASPC1 | MTT | – | IC50 | 481 nM |
| Cc1cc(Nc2ncc(Cl)c(Nc3ccccc3S(=O)(=O)C(C)C)n2)c(OC(C)C)cc1C1CCNCC1 | KARPAS-299 | MTT | 0.06173 µg/mL, 72 h | inhibition | 62.4% |
| COc1ccc(-c2ccc(-c3ccc(C(=N)N)nc3)s2)cc1Cl | SNB-19 | SRB | – | GI50 | 1700 nM |
| COc1cc(Nc2nccc(-c3cnn4nc(OC)ccc34)n2)cc(C(F)(F)F)c1 | RERF-LC-MS | ATP luminescence | – | IC50 | 590 nM |
